pKi: −log10 of the molar value.
Key:
Oxytocin receptor = molecular target: T1, Oxytocin receptor (Homo sapiens, UniProt P30559); test: Displacement of [3H]oxytocin from human Oxytocin receptor
T1 sequence (P30559 whole entry): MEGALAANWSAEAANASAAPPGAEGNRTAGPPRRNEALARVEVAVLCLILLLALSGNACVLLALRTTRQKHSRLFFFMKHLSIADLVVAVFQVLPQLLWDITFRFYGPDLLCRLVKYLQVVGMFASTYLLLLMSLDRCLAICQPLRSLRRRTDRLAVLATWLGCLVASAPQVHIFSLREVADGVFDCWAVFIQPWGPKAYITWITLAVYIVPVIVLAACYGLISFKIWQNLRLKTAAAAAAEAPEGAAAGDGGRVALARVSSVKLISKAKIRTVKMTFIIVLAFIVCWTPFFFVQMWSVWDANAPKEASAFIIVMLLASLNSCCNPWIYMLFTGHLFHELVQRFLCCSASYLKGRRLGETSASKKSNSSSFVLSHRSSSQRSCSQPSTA

[1] = Per oral administration of 5 mg/Kg of dose required for measuring Area under concentration of curve in rat; format: ADME; conditions: in vivo
Procedure, shortened: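 Rats (n=2) received 5 mg/kg in 5% DMSO/95% PEG400. Plasma exposure is reported as AUC in h ng mL−1.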

[2] = Lipophilicity of the compound measured as CHI LogD by HPLC; format: physicochemical
[3] = Volume of distribution in rat; format: ADME, organism-based; conditions: in vivo, read-out: Vdss
[4] = Half life in rat; format: ADME; conditions: in vivo
[5] = Bioavailability in rat; format: ADME, organism-based; conditions: in vivo
Plasma clearance in rat = conditions: in vivo
[6] = Volume of distribution in dog; format: ADME, organism-based, Canis lupus familiaris; conditions: in vivo, read-out: Vdss
Plasma clearance in dog = conditions: in vivo
[7] = Bioavailability in dog; format: ADME, organism-based, Canis lupus familiaris; conditions: in vivo
Vasopressin V1a receptor = Vasopressin V1a receptor (Homo sapiens, UniProt P37288); test: Displacement of [3H]vasopressin from human V1a vasopressin receptor
Vasopressin V1a receptor, sequence (P37288 whole entry): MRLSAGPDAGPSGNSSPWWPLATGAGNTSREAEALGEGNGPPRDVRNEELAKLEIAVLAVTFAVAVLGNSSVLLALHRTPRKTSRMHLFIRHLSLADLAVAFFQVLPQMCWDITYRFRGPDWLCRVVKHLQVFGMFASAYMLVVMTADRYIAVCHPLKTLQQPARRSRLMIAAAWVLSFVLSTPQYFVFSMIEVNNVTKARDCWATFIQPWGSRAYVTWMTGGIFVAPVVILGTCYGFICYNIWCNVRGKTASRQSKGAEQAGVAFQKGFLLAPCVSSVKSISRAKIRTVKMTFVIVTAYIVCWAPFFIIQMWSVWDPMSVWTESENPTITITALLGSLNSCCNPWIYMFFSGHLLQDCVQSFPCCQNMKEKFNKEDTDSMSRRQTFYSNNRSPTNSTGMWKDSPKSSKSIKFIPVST

[8] = Per oral administration of 5 mg/Kg of dose required for measuring Area under concentration of curve in dog; format: ADME, Canis lupus familiaris; conditions: in vivo
[9] = Per oral administration of 0.6 mg/Kg of dose required for measuring Area under concentration of curve in dog; format: ADME, Canis lupus familiaris; conditions: in vivo
Procedure, shortened: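 Dogs (n=1) received 0.6 mg/kg in either 5% DMSO/95% PEG400 or 5% DMSO/95% labrafil. Exposure is given as plasma AUC in h ng mL−1.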

Vasopressin V1b receptor = molecular target: T2, Vasopressin V1b receptor (Homo sapiens, UniProt P47901); test: Displacement of [3H]vasopressin from human V1b vasopressin receptor
T2 sequence (P47901 whole entry): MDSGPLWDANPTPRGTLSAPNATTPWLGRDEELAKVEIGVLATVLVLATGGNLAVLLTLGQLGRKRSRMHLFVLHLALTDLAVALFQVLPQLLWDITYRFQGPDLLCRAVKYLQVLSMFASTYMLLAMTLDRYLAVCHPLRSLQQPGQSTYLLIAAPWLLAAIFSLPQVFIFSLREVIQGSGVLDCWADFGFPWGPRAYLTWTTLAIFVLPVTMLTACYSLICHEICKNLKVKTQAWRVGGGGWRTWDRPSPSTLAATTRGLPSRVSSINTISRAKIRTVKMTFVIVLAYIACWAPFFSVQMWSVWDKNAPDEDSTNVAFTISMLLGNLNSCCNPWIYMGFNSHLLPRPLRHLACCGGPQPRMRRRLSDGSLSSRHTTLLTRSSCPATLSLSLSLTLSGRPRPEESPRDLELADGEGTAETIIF

Vasopressin V2 receptor = Vasopressin V2 receptor (Homo sapiens, UniProt P30518); test: Displacement of [3H]oxytocin from human V2 vasopressin receptor
Vasopressin V2 receptor, sequence (P30518 whole entry): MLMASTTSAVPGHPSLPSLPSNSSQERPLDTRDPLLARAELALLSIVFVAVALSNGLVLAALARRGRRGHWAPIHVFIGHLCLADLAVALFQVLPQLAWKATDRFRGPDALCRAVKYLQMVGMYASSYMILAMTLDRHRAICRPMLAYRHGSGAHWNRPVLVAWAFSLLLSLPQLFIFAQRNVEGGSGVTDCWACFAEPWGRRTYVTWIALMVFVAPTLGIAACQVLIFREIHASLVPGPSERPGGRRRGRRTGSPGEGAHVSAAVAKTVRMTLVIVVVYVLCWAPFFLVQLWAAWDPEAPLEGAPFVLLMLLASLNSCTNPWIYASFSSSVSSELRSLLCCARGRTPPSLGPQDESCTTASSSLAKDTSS

[10] = Per oral administration of 0.6 mg/Kg of dose required for measuring Area under concentration of curve in dog; conditions: in vivo

SMILES	pKi (Oxytocin receptor)	AUC [1]	chromatographic logD [2]	other results
CC(=O)Nc1cccc([C@H](C(=O)NC(C)(C)C)N2C(=O)[C@@H](C3Cc4ccccc4C3)NC(=O)[C@H]2CC(C)C)c1	8.20			
CC(C)C[C@@H]1C(=O)N[C@H](C2Cc3ccccc3C2)C(=O)N1[C@H](C(=O)NC(C)C)c1ccc(C(F)(F)F)cc1	7.10			
CC(C)C[C@@H]1C(=O)N[C@H](C2Cc3ccccc3C2)C(=O)N1[C@@H](C(=O)NC(C)(C)C)c1ccccc1	8.30			
CC(C)C[C@@H]1CN[C@H](C2Cc3ccccc3C2)C(=O)N1[C@@H](C(=O)NC(C)C)c1ccccc1	6.50			
C=CCN1C(=O)[C@@H](CC(C)C)N([C@@H](C(=O)NC(C)C)c2ccccc2)C(=O)[C@H]1C1Cc2ccccc2C1	7.20			
CC(C)C[C@@H]1C(=O)N[C@H](C2Cc3ccccc3C2)C(=O)N1[C@@H](C(=O)NC(C)C)c1ccc(S(C)(=O)=O)cc1	8.00	60 ng·h/mL	2.4	Vd [3]: 0.7 L/kg; half-life [4]: 90 min; bioavailability [5]: 3%; CL (Plasma clearance in rat): 21 mL/min/kg
Cc1ccc([C@@H](C(=O)NC(C)C)N2C(=O)[C@@H](C3Cc4ccccc4C3)NC(=O)[C@H]2CC(C)C)cc1	7.30			
CC(C)C[C@@H]1C(=O)N[C@H](C2Cc3ccccc3C2)C(=O)N1[C@@H](C(=O)NC(C)C)c1ccc(F)cc1F				Vd [6]: 1.2 L/kg; CL (Plasma clearance in dog): 11 mL/min/kg; F [7]: 33%; pKi (Vasopressin V1a receptor): < 5.20; AUC [8]: 121 ng·h/mL; AUC [9]: 291 ng·h/mL; pKi (Vasopressin V1b receptor): < 5.20; pKi (Vasopressin V2 receptor): 6.20
CC(C)C[C@@H]1C(=O)N[C@H](C2Cc3ccccc3C2)C(=O)N1[C@@H](C(=O)NC(C)C)c1ccc(N(C)C)cc1	8.50	287 ng·h/mL	3.4	AUC [10]: 335 ng·h/mL; Vd [6]: 1.7 L/kg; CL (Plasma clearance in dog): 15 mL/min/kg; bioavailability [7]: 50%; Vd [3]: 2.3 L/kg; half-life [4]: 72 min; pKi (Vasopressin V1a receptor): < 4.40; bioavailability [5]: 5%; pKi (Vasopressin V1b receptor): < 4.30; CL (Plasma clearance in rat): 48 mL/min/kg; pKi (Vasopressin V2 receptor): < 4.10
CC(C)C[C@@H]1C(=O)N[C@H](C2Cc3ccccc3C2)C(=O)N1[C@H](C(=O)NC(C)C)c1ccc(C(N)=O)cc1	6.80			
CC(C)C[C@@H]1C(=O)N[C@H](C2Cc3ccccc3C2)C(=O)N1[C@@H](C(=O)NC(C)(C)C)c1ccc(OC(F)(F)F)cc1	8.30	85 ng·h/mL	4.1	
CC(C)C[C@@H]1C(=O)N[C@H](C2Cc3ccccc3C2)C(=O)N1[C@@H](C(=O)NC(C)C)c1ccc(C(N)=O)cc1	7.50	44 ng·h/mL	1.8	
CC(C)C[C@@H]1C(=O)N[C@H](C2Cc3ccccc3C2)C(=O)N1[C@@H](C(=O)NC(C)C)c1ccc(F)cc1	8.40	421 ng·h/mL	3.2	AUC [10]: 259 ng·h/mL; Vd [6]: 0.8 L/kg; CL (Plasma clearance in dog): 5 mL/min/kg; bioavailability [7]: 13%; Vd [3]: 0.8 L/kg; half-life [4]: 54 min; pKi (Vasopressin V1a receptor): < 5.20; bioavailability [5]: 13%; pKi (Vasopressin V1b receptor): < 5.20; CL (Plasma clearance in rat): 23 mL/min/kg; pKi (Vasopressin V2 receptor): < 5.90
COc1ccc([C@@H](C(=O)NC(C)(C)C)N2C(=O)[C@@H](C3Cc4ccccc4C3)NC(=O)[C@H]2CC(C)C)cc1	7.40			
CC(C)C[C@@H]1C(=O)N[C@H](C2Cc3ccccc3C2)C(=O)N1[C@H](C(=O)NC(C)C)c1ccc(S(C)(=O)=O)cc1	7.00			
CC(C)C[C@@H]1C(=O)N[C@H](C2Cc3ccccc3C2)C(=O)N1[C@H](C(=O)NC(C)(C)C)c1ccccc1	7.10			
CC(C)C[C@@H]1C(=O)N[C@H](C2Cc3ccccc3C2)C(=O)N1[C@@H](C(=O)NC(C)C)c1ccc(C(F)(F)F)cc1	8.30	280 ng·h/mL	3.7	

SMILES	pKi (Oxytocin receptor)	AUC [1]	chromatographic logD [2]	other results
CC(C)C[C@@H]1C(=O)N[C@H](C2Cc3ccccc3C2)C(=O)N1[C@H](C(=O)NC(C)(C)C)c1ccc(Cl)cc1	6.80			
CC(C)C[C@@H]1C(=O)N[C@H](C2Cc3ccccc3C2)C(=O)N1[C@H](C(=O)NC(C)C)c1ccccc1	7.30			
CC(=O)Nc1ccc([C@H](C(=O)NC(C)C)N2C(=O)[C@@H](C3Cc4ccccc4C3)NC(=O)[C@H]2CC(C)C)cc1	8.80			
CC(C)C[C@@H]1C(=O)N[C@H](C2Cc3ccccc3C2)C(=O)N1[C@H](C(=O)NC(C)C)c1ccc(N(C)C)cc1	7.60			
CC(C)C[C@@H]1C(=O)N[C@H](C2Cc3ccccc3C2)C(=O)N1[C@@H](C(=O)NC(C)(C)C)c1cccc(N2CCN(C)CC2)c1	6.80			
COc1ccc([C@H](C(=O)NC(C)(C)C)N2C(=O)[C@@H](C3Cc4ccccc4C3)NC(=O)[C@H]2CC(C)C)cc1	8.60	101 ng·h/mL	3.4	
CC(C)C[C@@H]1C(=O)N[C@H](C2Cc3ccccc3C2)C(=O)N1[C@H](C(=O)NC(C)(C)C)c1ccc(OC(F)(F)F)cc1	6.80			
CC(=O)Nc1ccc([C@H](C(=O)NC(C)(C)C)N2C(=O)[C@@H](C3Cc4ccccc4C3)NC(=O)[C@H]2CC(C)C)cc1	8.70	59 ng·h/mL	2.4	
c1ccc2c(c1)CNCO2	8.70			
CC(=O)Nc1ccc([C@@H](C(=O)NC(C)C)N2C(=O)[C@@H](C3Cc4ccccc4C3)NC(=O)[C@H]2CC(C)C)cc1	6.90			
CC(C)C[C@@H]1C(=O)N[C@H](C2Cc3ccccc3C2)C(=O)N1[C@@H](C(=O)N(C)C(C)C)c1ccccc1	8.40			
CC(C)C[C@@H]1C(=O)N[C@H](C2Cc3ccccc3C2)C(=O)N1[C@@H](C(=O)NC(C)(C)C)c1ccc(Cl)cc1	8.60	95 ng·h/mL	4	Vd [3]: 0.4 L/kg; half-life [4]: 42 min; bioavailability [5]: 2%; CL (Plasma clearance in rat): 43 mL/min/kg
CC(C)C[C@@H]1C(=O)N[C@H](C2Cc3ccccc3C2)C(=O)N1[C@@H](C(=O)NC(C)(C)C)c1ccc(N2CCN(C)CC2)cc1	7.60			
CC(C)C[C@@H]1C(=O)N[C@H](C2Cc3ccccc3C2)C(=O)N1[C@@H](C(=O)NC(C)C)c1ccccc1	8.40	114 ng·h/mL	3.2	Vd [3]: 0.8 L/kg; half-life [4]: 60 min; bioavailability [5]: 5%; CL (Plasma clearance in rat): 29 mL/min/kg
CC(C)C[C@@H]1C(=O)N[C@H](C2Cc3ccccc3C2)C(=O)N1[C@H](C(=O)NC(C)C)c1ccc(F)cc1	7.00			
Cc1ccc([C@H](C(=O)NC(C)C)N2C(=O)[C@@H](C3Cc4ccccc4C3)NC(=O)[C@H]2CC(C)C)cc1	8.40		3.5	Vd [3]: 0.6 L/kg; half-life [4]: 36 min; CL (Plasma clearance in rat): 37 mL/min/kg

— ChEMBL document CHEMBL1140377, “2,5-diketopiperazines as potent, selective, and orally bioavailable oxytocin antagonists. 2. Synthesis, chirality, and pharmacokinetics” (J Med Chem, 2005)
